# Active and inactive are the calls of the source. The calls are words filed in the database; no cut-off is given here.
# Tests used:
# [1] = molecular target: Beta-galactosidase (Escherichia coli) (UniProt Q8VNN2); test: Inhibition of Escherichia coli beta-galactosidase at 1 mM using p-nitrophenyl glycopyranoside preincubated for 5 mins followed by substrate addition measured after 20 mins by visible absorption spectroscopic method relative to control
# How it was run: (§1)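 Test compound at 1 mM in well. Mix: 0.01–0.5 units/mL enzyme plus 10 mM p-nitrophenyl glycopyranoside (aqueous solution), buffered to the enzyme's optimal pH. Enzyme and inhibitor preincubated 5 min at rt. Substrate then added and incubated 20 min at 37 °C. Stopped with sodium borate (pH 9.8). p-Nitrophenolate read at 405 nm. Duplicates averaged.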
# Bos taurus = species on record: Bos taurus; test: Inhibition of bovine kidney alpha-L-fucosidase at 1 mM using p-nitrophenyl glycopyranoside preincubated for 5 mins followed by substrate addition measured after 20 mins by visible absorption spectroscopic method relative to control; how it was run: as §1
# Saccharomyces cerevisiae = test: Inhibition of yeast alpha glucosidase at 1 mM using p-nitrophenyl glycopyranoside preincubated for 5 mins followed by substrate addition measured after 20 mins by visible absorption spectroscopic method relative to control; how it was run: as §1
# Oryza sativa = test: Inhibition of rice alpha-glucosidase at 1 mM using p-nitrophenyl glycopyranoside preincubated for 5 mins followed by substrate addition measured after 20 mins by visible absorption spectroscopic method relative to control; how it was run: as §1
# Aspergillus niger = test: Inhibition of Aspergillus niger amyloglucosidase at 1 mM using p-nitrophenyl glycopyranoside preincubated for 5 mins followed by substrate addition measured after 20 mins by visible absorption spectroscopic method relative to control; how it was run: as §1
# Prunus dulcis = test: Inhibition of almond beta-glucosidase at 1 mM using p-nitrophenyl glycopyranoside preincubated for 5 mins followed by substrate addition measured after 20 mins by visible absorption spectroscopic method relative to control; how it was run: as §1
# Cornu aspersum = test: Inhibition of snail beta-mannosidase at 1 mM using p-nitrophenyl glycopyranoside preincubated for 5 mins followed by substrate addition measured after 20 mins by visible absorption spectroscopic method relative to control; how it was run: as §1
# Canavalia ensiformis = test: Inhibition of jack bean beta-N-acetylglucosaminidase at 1 mM using p-nitrophenyl glycopyranoside preincubated for 5 mins followed by substrate addition measured after 20 mins by visible absorption spectroscopic method relative to control; how it was run: as §1
# [2] = molecular target: T1, Lysosomal acid glucosylceramidase (Homo sapiens, UniProt P04062); test: Inhibition of human lysosomal beta-glucocerebrosidase using 4-methylumbelliferyl-beta-D-glucopyranoside as substrate preincubated for 45 mins followed by substrate addition measured after 30 mins by fluorescence spectroscopic method
# T1 sequence (P04062 whole entry): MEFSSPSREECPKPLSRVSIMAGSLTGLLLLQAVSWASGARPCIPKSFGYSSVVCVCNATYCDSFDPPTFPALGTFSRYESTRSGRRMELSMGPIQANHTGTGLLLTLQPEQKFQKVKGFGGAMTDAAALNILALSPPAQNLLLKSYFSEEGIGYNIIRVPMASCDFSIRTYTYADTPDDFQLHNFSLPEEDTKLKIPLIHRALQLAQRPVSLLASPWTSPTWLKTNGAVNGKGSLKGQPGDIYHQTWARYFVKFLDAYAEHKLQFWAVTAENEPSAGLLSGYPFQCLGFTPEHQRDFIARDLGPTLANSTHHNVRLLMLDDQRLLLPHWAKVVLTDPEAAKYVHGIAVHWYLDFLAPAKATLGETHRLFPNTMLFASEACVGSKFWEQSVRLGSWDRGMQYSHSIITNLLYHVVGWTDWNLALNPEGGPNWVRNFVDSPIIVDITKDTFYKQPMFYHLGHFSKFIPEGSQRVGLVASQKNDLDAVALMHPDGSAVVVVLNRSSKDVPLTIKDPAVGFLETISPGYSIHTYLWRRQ
# How it was run: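 Enzyme in 100 mM McIlvaine buffer pH 5.2 with 0.25% sodium taurocholate and 0.1% Triton X-100, with inhibitor. Preincubated at 0 °C for 45 min, then started with 3 mM 4-methylumbelliferyl glycoside substrate solution and incubated 30 min at 37 °C. Stopped with 400 mM glycine-NaOH pH 10.6. 4-Methylumbelliferone fluorescence read at ex 362/em 450 nm.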
# Beta-galactosidase = molecular target: T2, Beta-galactosidase (Bos taurus, UniProt Q58D55); test: Inhibition of bovine liver beta-galactosidase using p-nitrophenyl glycopyranoside preincubated for 5 mins followed by substrate addition measured after 20 mins by visible absorption spectroscopic method
# T2 sequence (Q58D55 whole entry): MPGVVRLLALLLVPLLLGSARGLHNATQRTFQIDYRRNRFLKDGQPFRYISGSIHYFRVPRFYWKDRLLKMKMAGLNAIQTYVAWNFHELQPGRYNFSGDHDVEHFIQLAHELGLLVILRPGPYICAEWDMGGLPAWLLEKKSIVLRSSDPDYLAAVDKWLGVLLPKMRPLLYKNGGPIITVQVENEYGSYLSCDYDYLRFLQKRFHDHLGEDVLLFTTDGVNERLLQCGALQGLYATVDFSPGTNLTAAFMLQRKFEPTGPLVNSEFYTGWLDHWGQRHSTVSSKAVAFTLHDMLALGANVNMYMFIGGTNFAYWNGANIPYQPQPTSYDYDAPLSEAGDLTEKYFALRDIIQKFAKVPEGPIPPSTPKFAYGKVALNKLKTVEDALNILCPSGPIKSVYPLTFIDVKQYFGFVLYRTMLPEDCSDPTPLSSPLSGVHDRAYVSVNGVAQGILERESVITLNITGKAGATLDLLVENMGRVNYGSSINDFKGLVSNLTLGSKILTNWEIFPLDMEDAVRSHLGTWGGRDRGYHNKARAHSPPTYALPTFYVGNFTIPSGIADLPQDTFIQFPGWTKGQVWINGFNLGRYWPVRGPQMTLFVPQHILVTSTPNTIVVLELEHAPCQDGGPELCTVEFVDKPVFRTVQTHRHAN
# How it was run: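 IC50 determined only for compounds giving ≥80% inhibition at 1 mM, read from plots of % inhibition versus inhibitor concentration. p-Nitrophenyl glycopyranoside substrate (10 mM solution) at the enzyme's optimal pH, with 0.01–0.5 units/mL enzyme. 5 min rt preincubation with enzyme, then 20 min at 37 °C. Borate stop (pH 9.8), absorbance at 405 nm. Duplicates averaged.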
# Beta-galactosidase (Escherichia coli), sequence (Q8VNN2 whole entry, looked up): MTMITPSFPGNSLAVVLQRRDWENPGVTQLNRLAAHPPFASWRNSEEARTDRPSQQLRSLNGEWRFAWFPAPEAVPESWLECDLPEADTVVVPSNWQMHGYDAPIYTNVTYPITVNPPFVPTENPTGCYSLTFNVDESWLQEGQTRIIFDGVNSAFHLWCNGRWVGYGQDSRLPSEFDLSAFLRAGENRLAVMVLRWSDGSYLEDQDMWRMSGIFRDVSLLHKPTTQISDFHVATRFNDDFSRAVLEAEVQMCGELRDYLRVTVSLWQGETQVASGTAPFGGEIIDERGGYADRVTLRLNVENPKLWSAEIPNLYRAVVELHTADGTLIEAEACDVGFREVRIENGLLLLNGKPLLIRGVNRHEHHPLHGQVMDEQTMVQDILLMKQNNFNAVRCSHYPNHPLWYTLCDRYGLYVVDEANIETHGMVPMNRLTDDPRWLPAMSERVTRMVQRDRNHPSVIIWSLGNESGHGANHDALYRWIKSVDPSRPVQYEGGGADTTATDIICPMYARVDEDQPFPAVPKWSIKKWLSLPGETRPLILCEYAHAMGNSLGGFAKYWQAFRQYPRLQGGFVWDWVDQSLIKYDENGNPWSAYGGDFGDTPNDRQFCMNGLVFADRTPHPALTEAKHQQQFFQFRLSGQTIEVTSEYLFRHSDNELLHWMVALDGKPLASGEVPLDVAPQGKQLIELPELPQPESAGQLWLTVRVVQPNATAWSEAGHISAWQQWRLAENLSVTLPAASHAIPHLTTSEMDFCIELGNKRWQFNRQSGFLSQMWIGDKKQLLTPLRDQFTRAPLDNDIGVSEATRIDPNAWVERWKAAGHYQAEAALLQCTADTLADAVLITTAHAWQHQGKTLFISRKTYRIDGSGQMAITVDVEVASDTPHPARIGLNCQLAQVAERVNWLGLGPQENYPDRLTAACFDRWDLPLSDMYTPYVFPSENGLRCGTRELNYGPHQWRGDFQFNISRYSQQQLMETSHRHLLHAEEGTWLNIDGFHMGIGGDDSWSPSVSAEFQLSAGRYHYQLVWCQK
inhibition [1],inhibition (Bos taurus) [%],inhibition (Saccharomyces cerevisiae),inhibition (Oryza sativa),inhibition (Aspergillus niger),inhibition (Prunus dulcis) [%],inhibition (Cornu aspersum),inhibition (Canavalia ensiformis),IC50 [2] [µM],IC50 (Beta-galactosidase) [µM],SMILES
inactive,17,inactive,inactive,inactive,< 53,inactive,inactive,28,173,O[C@@H]1[C@H](O)CN[C@@H]1Cn1cc(-c2ccccc2)nn1
inactive,40,inactive,inactive,38%,97,inactive,inactive,11,458,O[C@@H]1[C@H](O)CN[C@H]1Cn1cc(-c2ccccc2)nn1

# From ChEMBL document CHEMBL4190262, “Tuning of β-glucosidase and α-galactosidase inhibition by generation and in situ screening of a library of pyrrolidine-triazole hybrid molecules” (Eur J Med Chem, 2017)
